Assay results as given in ChEMBL document CHEMBL1671684, “In vitro resistance profile of the hepatitis C virus NS3/4A protease inhibitor TMC435” (Antimicrob Agents Chemother, 2010).

Tests used:
[1] = tested on: Hepatitis C virus; assay: Antiviral activity against Hepatitis C virus subtype 1b expressing WT NS3 infected in HuH7 cells after 48 hrs by luciferase reporter assay; assay type: functional, organism-based, Hepacivirus hominis; settings: genotype 1b, Huh-7, 48 h
Method in brief: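 Huh7-lunet cells were electroporated with 10 μg wild-type genotype 1b subgenomic replicon RNA (clone ET; luciferase reporter; E1202G, T1280I, K1846T). They were seeded at 4,000 cells/well over a nine-point compound dilution series. After 48 h at 37°C, 5% CO2, luciferase reagent was added 1:1, followed by 10–20 min in the dark and a luminescence read. EC50 is the median of individual-experiment EC50s.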

[2] = tested on: Hepatitis C virus; assay: Antiviral activity against Hepatitis C virus subtype 1b expressing NS3 V36M mutant infected in HuH7 cells after 48 hrs by luciferase reporter assay; assay type: functional, organism-based, Hepacivirus hominis; settings: genotype 1b, Huh-7, 48 h
Method in brief: (§1)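 Genotype 1b con1 subgenomic bicistronic replicon (clone ET) with luciferase reporter and adaptive mutations E1202G, T1280I, K1846T, carrying site-directed NS3 single or double mutations. 10 μg wild-type or mutant replicon RNA electroporated into Huh7-lunet cells, seeded 4,000 cells/well over a nine-point inhibitor dilution series, 48 h at 37°C, 5% CO2, then luminescence read. EC50 taken as median of individual experiments; fold change relative to parental replicon EC50.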

[3] = tested on: Hepatitis C virus; assay: Antiviral activity against Hepatitis C virus subtype 1b expressing NS3 F43I mutant infected in HuH7 cells after 48 hrs by luciferase reporter assay; assay type: functional, organism-based, Hepacivirus hominis; settings: genotype 1b, Huh-7, 48 h; method in brief: as §1
[4] = tested on: Hepatitis C virus; assay: Antiviral activity against Hepatitis C virus subtype 1b expressing NS3 F43V mutant infected in HuH7 cells after 48 hrs by luciferase reporter assay; assay type: functional, organism-based, Hepacivirus hominis; settings: genotype 1b, Huh-7, 48 h; method in brief: as §1
[5] = tested on: Hepatitis C virus; assay: Antiviral activity against Hepatitis C virus subtype 1b expressing NS3 T54A mutant infected in HuH7 cells after 48 hrs by luciferase reporter assay; assay type: functional, organism-based, Hepacivirus hominis; settings: genotype 1b, Huh-7, 48 h; method in brief: as §1
[6] = tested on: Hepatitis C virus; assay: Antiviral activity against Hepatitis C virus subtype 1b expressing NS3 Q80H mutant infected in HuH7 cells after 48 hrs by luciferase reporter assay; assay type: functional, organism-based, Hepacivirus hominis; settings: genotype 1b, Huh-7, 48 h; method in brief: as §1
[7] = tested on: Hepatitis C virus; assay: Antiviral activity against Hepatitis C virus subtype 1b expressing NS3 Q80K mutant infected in HuH7 cells after 48 hrs by luciferase reporter assay; assay type: functional, organism-based, Hepacivirus hominis; settings: genotype 1b, Huh-7, 48 h; method in brief: as §1
[8] = tested on: Hepatitis C virus; assay: Antiviral activity against Hepatitis C virus subtype 1b expressing NS3 R155Q mutant infected in HuH7 cells after 48 hrs by luciferase reporter assay; assay type: functional, organism-based, Hepacivirus hominis; settings: genotype 1b, Huh-7, 48 h; method in brief: as §1
[9] = tested on: Hepatitis C virus; assay: Antiviral activity against Hepatitis C virus subtype 1b expressing NS3 R155K mutant infected in HuH7 cells after 48 hrs by luciferase reporter assay; assay type: functional, organism-based, Hepacivirus hominis; settings: genotype 1b, Huh-7, 48 h; method in brief: as §1
[10] = tested on: Hepatitis C virus; assay: Antiviral activity against Hepatitis C virus subtype 1b expressing NS3 A156V mutant infected in HuH7 cells after 48 hrs by luciferase reporter assay; assay type: functional, organism-based, Hepacivirus hominis; settings: genotype 1b, Huh-7, 48 h; method in brief: as §1
[11] = tested on: Hepatitis C virus; assay: Antiviral activity against Hepatitis C virus subtype 1b expressing NS3 D168E mutant infected in HuH7 cells after 48 hrs by luciferase reporter assay; assay type: functional, organism-based, Hepacivirus hominis; settings: genotype 1b, Huh-7, 48 h; method in brief: as §1
[12] = tested on: Hepatitis C virus; assay: Antiviral activity against Hepatitis C virus subtype 1b expressing NS3 D168V mutant infected in HuH7 cells after 48 hrs by luciferase reporter assay; assay type: functional, organism-based, Hepacivirus hominis; settings: genotype 1b, Huh-7, 48 h; method in brief: as §1
[13] = tested on: Hepatitis C virus; assay: Antiviral activity against Hepatitis C virus subtype 1b expressing NS3 D168I mutant infected in HuH7 cells after 48 hrs by luciferase reporter assay; assay type: functional, organism-based, Hepacivirus hominis; settings: genotype 1b, Huh-7, 48 h; method in brief: as §1
[14] = tested on: Hepatitis C virus; assay: Antiviral activity against Hepatitis C virus subtype 1b expressing NS3 V170T mutant infected in HuH7 cells after 48 hrs by luciferase reporter assay; assay type: functional, organism-based, Hepacivirus hominis; settings: genotype 1b, Huh-7, 48 h; method in brief: as §1
[15] = tested on: Hepatitis C virus; assay: Antiviral activity against Hepatitis C virus subtype 1b expressing NS3 F43S and Q80R mutant infected in HuH7 cells after 48 hrs by luciferase reporter assay; assay type: functional, organism-based, Hepacivirus hominis; settings: genotype 1b, Huh-7, 48 h; method in brief: as §1
[16] = tested on: Hepatitis C virus; assay: Antiviral activity against Hepatitis C virus subtype 1b expressing NS3 F43S and D168E mutant infected in HuH7 cells after 48 hrs by luciferase reporter assay; assay type: functional, organism-based, Hepacivirus hominis; settings: genotype 1b, Huh-7, 48 h; method in brief: as §1
[17] = tested on: Hepatitis C virus; assay: Antiviral activity against Hepatitis C virus subtype 1b expressing NS3 Q80K and R155K mutant infected in HuH7 cells after 48 hrs by luciferase reporter assay; assay type: functional, organism-based, Hepacivirus hominis; settings: genotype 1b, Huh-7, 48 h; method in brief: as §1
[18] = tested on: Hepatitis C virus; assay: Antiviral activity against Hepatitis C virus subtype 1b expressing NS3 Q80R and R155K mutant infected in HuH7 cells after 48 hrs by luciferase reporter assay; assay type: functional, organism-based, Hepacivirus hominis; settings: genotype 1b, Huh-7, 48 h; method in brief: as §1
[19] = tested on: Hepatitis C virus; assay: Antiviral activity against Hepatitis C virus subtype 1b expressing NS3 Q80R and D168E mutant infected in HuH7 cells after 48 hrs by luciferase reporter assay; assay type: functional, organism-based, Hepacivirus hominis; settings: genotype 1b, Huh-7, 48 h; method in brief: as §1
[20] = tested on: Hepatitis C virus; assay: Antiviral activity against Hepatitis C virus subtype 1b expressing NS3 Q80R and D168A mutant infected in HuH7 cells after 48 hrs by luciferase reporter assay; assay type: functional, organism-based, Hepacivirus hominis; settings: genotype 1b, Huh-7, 48 h; method in brief: as §1
[21] = tested on: Hepatitis C virus; assay: Ratio of EC50 for Hepatitis C virus subtype 1b expressing NS3 V36 M mutant to EC50 for Hepatitis C virus subtype 1b expressing WT NS3 infected in HuH7 cells after 48 hrs by luciferase reporter assay; assay type: functional, Hepacivirus hominis, genotype 1b, Huh-7
Method in brief: (§2)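 Transient replicon assay: site-directed single or multiple NS3 mutations engineered into genotype 1b (con1, clone ET) subgenomic bicistronic replicon with luciferase reporter and adaptive mutations E1202G, T1280I, K1846T. Huh7-lunet cells electroporated with 10 μg wild-type or mutant replicon RNA, seeded 4,000 cells/well with nine-point inhibitor dilution; 48 h, 37°C, 5% CO2; luminescence read-out. EC50 as median of individual experiments; fold change versus parental replicon EC50.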

[22] = tested on: Hepatitis C virus; assay: Ratio of EC50 for Hepatitis C virus subtype 1b expressing NS3 F43S mutant to EC50 for Hepatitis C virus subtype 1b expressing WT NS3 infected in HuH7 cells after 48 hrs by luciferase reporter assay; assay type: functional, Hepacivirus hominis, genotype 1b, Huh-7; method in brief: as §2
[23] = tested on: Hepatitis C virus; assay: Ratio of EC50 for Hepatitis C virus subtype 1b expressing NS3 T54A mutant to EC50 for Hepatitis C virus subtype 1b expressing WT NS3 infected in HuH7 cells after 48 hrs by luciferase reporter assay; assay type: functional, Hepacivirus hominis, genotype 1b, Huh-7; method in brief: as §2
[24] = tested on: Hepatitis C virus; assay: Ratio of EC50 for Hepatitis C virus subtype 1b expressing NS3 Q80K mutant to EC50 for Hepatitis C virus subtype 1b expressing WT NS3 infected in HuH7 cells after 48 hrs by luciferase reporter assay; assay type: functional, Hepacivirus hominis, genotype 1b, Huh-7; method in brief: as §2
[25] = tested on: Hepatitis C virus; assay: Ratio of EC50 for Hepatitis C virus subtype 1b expressing NS3 R155M mutant to EC50 for Hepatitis C virus subtype 1b expressing WT NS3 infected in HuH7 cells after 48 hrs by luciferase reporter assay; assay type: functional, Hepacivirus hominis, genotype 1b, Huh-7; method in brief: as §2
[26] = tested on: Hepatitis C virus; assay: Ratio of EC50 for Hepatitis C virus subtype 1b expressing NS3 R155Q mutant to EC50 for Hepatitis C virus subtype 1b expressing WT NS3 infected in HuH7 cells after 48 hrs by luciferase reporter assay; assay type: functional, Hepacivirus hominis, genotype 1b, Huh-7; method in brief: as §2
[27] = tested on: Hepatitis C virus; assay: Ratio of EC50 for Hepatitis C virus subtype 1b expressing NS3 R155T mutant to EC50 for Hepatitis C virus subtype 1b expressing WT NS3 infected in HuH7 cells after 48 hrs by luciferase reporter assay; assay type: functional, Hepacivirus hominis, genotype 1b, Huh-7; method in brief: as §2
[28] = tested on: Hepatitis C virus; assay: Ratio of EC50 for Hepatitis C virus subtype 1b expressing NS3 A156G mutant to EC50 for Hepatitis C virus subtype 1b expressing WT NS3 infected in HuH7 cells after 48 hrs by luciferase reporter assay; assay type: functional, Hepacivirus hominis, genotype 1b, Huh-7; method in brief: as §1
[29] = tested on: Hepatitis C virus; assay: Ratio of EC50 for Hepatitis C virus subtype 1b expressing NS3 A156V mutant to EC50 for Hepatitis C virus subtype 1b expressing WT NS3 infected in HuH7 cells after 48 hrs by luciferase reporter assay; assay type: functional, Hepacivirus hominis, genotype 1b, Huh-7; method in brief: as §1
[30] = tested on: Hepatitis C virus; assay: Ratio of EC50 for Hepatitis C virus subtype 1b expressing NS3 Q80R and R155K mutant to EC50 for Hepatitis C virus subtype 1b expressing WT NS3 infected in HuH7 cells after 48 hrs by luciferase reporter assay; assay type: functional, Hepacivirus hominis, genotype 1b, Huh-7; method in brief: as §2

SMILES: COc1ccc2c(O[C@@H]3C[C@H]4C(=O)N[C@]5(C(=O)NS(=O)(=O)C6CC6)C[C@H]5/C=C\CCCCN(C)C(=O)[C@@H]4C3)cc(-c3nc(C(C)C)cs3)nc2c1C [SIMEPREVIR]
- EC50 [1]: 11 nM
- EC50 [2]: 20 nM
- EC50 [3]: 562 nM
- EC50 [4]: 626 nM
- EC50 [5]: 5.9 nM
- EC50 [6]: 41 nM
- EC50 [7]: 62 nM
- EC50 [8]: 21 nM
- EC50 [9]: 260 nM
- EC50 [10]: 2150 nM
- EC50 [11]: 302 nM
- EC50 [12]: 17900 nM
- EC50 [13]: 23200 nM
- EC50 [14]: 52 nM
- EC50 [15]: 1820 nM
- EC50 [16]: 3610 nM
- EC50 [17]: 4650 nM
- EC50 [18]: 2850 nM
- EC50 [19]: 5900 nM
- EC50 [20]: 16900 nM
- Ratio EC50 [21]: 2
- Ratio EC50 [22]: 12
- Ratio EC50 [23]: 0.6
- Ratio EC50 [24]: 7.7
- Ratio EC50 [25]: 0.4
- Ratio EC50 [26]: 1.6
- Ratio EC50 [27]: 24
- Ratio EC50 [28]: 16
- Ratio EC50 [29]: 177
- Ratio EC50 [30]: 270

SMILES: CCC[C@H](NC(=O)[C@@H]1[C@H]2CCC[C@H]2CN1C(=O)[C@@H](NC(=O)[C@@H](NC(=O)c1cnccn1)C1CCCCC1)C(C)(C)C)C(=O)C(=O)NC1CC1 [TELAPREVIR]
- EC50 [1]: 150 nM
- EC50 [2]: 886 nM
- EC50 [5]: 1560 nM
- EC50 [7]: 147 nM
- EC50 [8]: 570 nM
- EC50 [9]: 1470 nM
- EC50 [10]: 15500 nM
- EC50 [11]: 113 nM
- EC50 [17]: 2960 nM
- Ratio EC50 [21]: 10
- Ratio EC50 [22]: 6.1
- Ratio EC50 [23]: 7.5
- Ratio EC50 [24]: 0.5
- Ratio EC50 [25]: 14
- Ratio EC50 [26]: 2.5
- Ratio EC50 [27]: 74
- Ratio EC50 [28]: 0.6
- Ratio EC50 [29]: 112
